From ChEMBL document CHEMBL3085657, “Preparation and in vitro photodynamic activities of folate-conjugated distyryl boron dipyrromethene based photosensitizers” (J Med Chem, 2013) come the findings set out here.

For data set [1], the system named is MCF7. As to the kind of experiment: Selectivity ratio of IC50 for human MCF7 cells expressing low level of folate receptor to IC50 for human KB cells overexpressing folate receptor. The format is functional. The procedure, abridged: (§1)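 Cells seeded at about 1 × 10^4 (KB) or 2 × 10^4 (MCF-7) per well, grown overnight, then exposed to serial dilutions in folic acid free RPMI 1640. Dilutions came from 1.6 mM DMF stocks taken to 80 μM with aqueous Tween 80. After PBS rinse and fresh medium, cells were illuminated (halogen lamp, λ > 610 nm, 40 mW cm−2, 20 min, 48 J cm−2) and kept overnight at 37 °C. Read by MTT (3 h) with SDS/isopropanol solubilisation and A540. Viability is relative to wells without compound; three experiments in quadruplicate, mean ± SEM.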

Data set [2] has as its system MCF7. Put plainly: Photocytotoxicity against human MCF7 cells expressing low level of folate receptor assessed as cell viability incubated for 24 hrs followed by halogen light illumination measured after 20 mins by MTT assay. The format is functional, cell-based. Put shortly:
as §1
(Formazan colour is commonly taken as a measure of viable cells.)

The test system of data set [3] is KB. Put plainly: Photocytotoxicity against human KB cells overexpressing folate receptor assessed as cell viability incubated for 24 hrs followed by halogen light illumination measured after 20 mins by MTT assay. Format: functional, cell-based. Put shortly: as §1
Data set [4] is described as follows: Induction of singlet oxygen formation in DMF assessed as photodegradation of DPBF at 4 uM. The format is physicochemical. The procedure, abridged:
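Singlet oxygen generation measured in DMF with 1,3-diphenylisobenzofuran as scavenger. Scavenger photodegradation followed as the fall in absorbance at 415 nm over time, with ZnPc as the reference.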

Data set [5] concerns KB. As to the kind of experiment: Cytotoxicity against human KB cells overexpressing folate receptor assessed as cell viability at 80 uM after 24 hrs by MTT assay in absence of halogen light. Format: cell-based.
Data set [6] can be described thus: Cellular uptake in endoplasmic reticulum of human KB cells overexpressing folate receptor at 1 uM after 24 hrs by ER-tracker green based-confocal microscopic analysis. The format is ADME, cell-based. The procedure, abridged: (§2)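 KB cells (about 1 × 10^5 on coverslips, overnight at 37 °C, 5% CO2) given conjugate at 1 μM in folic acid free medium for 24 h. Then 15 min with Lyso-Tracker Green DND 26 (4.0 μM in medium), Mito-Tracker Green FM (0.2 μM in medium) or ER-Tracker Green (1.0 μM in PBS). PBS rinse; confocal imaging with 488 nm argon and 633 nm He-Ne lasers.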

For data set [7], the system named is KB. Put plainly: Cellular uptake in human KB cells overexpressing folate receptor at 1 uM after 24 hrs by bright field microscopy-based fluorescence assay. The format is ADME, cell-based. Put shortly:
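About 2 × 10^5 KB cells grown overnight on coverslips, then exposed to conjugate (1.0 μM) in folic acid free medium for 24 h at 37 °C. PBS rinse; confocal imaging with 633 nm He-Ne excitation and emission collected at 650−750 nm. Mean intracellular fluorescence taken over 50 cells per sample, reported as mean ± SD.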

Data set [8] has as its system KB. As to the kind of experiment: Cellular uptake in human KB cells overexpressing folate receptor at 5 uM after 24 hrs by bright field microscopy-based fluorescence assay. The format is ADME, cell-based. The procedure, abridged:
(§3)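 KB or MCF-7 cells (about 2 × 10^5 on coverslips, overnight at 37 °C, 5% CO2) incubated 24 h with 5.0 μM conjugate in folic acid free medium. PBS rinse; inverted microscope with 630 nm excitation, emission collected above 660 nm. Mean intracellular fluorescence from 24 cells per sample (mean ± SD), compared between the two lines.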

In data set [9] the test system is KB. As to the kind of experiment: Photocytotoxicity against human KB cells overexpressing folate receptor assessed as cell viability at IC50 incubated for 24 hrs followed by halogen light illumination measured after 20 mins by MTT assay in presence of free folic acid. Format: functional.
Data set [10] is described as follows: Cellular uptake in lysosome of human KB cells overexpressing folate receptor at 1 uM after 24 hrs by lyso-tracker DND 26-based confocal microscopic analysis. Format: ADME, cell-based. The procedure, abridged: as §2
Data set [11] in a line: Ratio of cellular uptake in human KB cells to human MCF7 cells at 5 uM after 24 hrs. The format is ADME, cell-based. To be noted: mcf7, 24 h. Put shortly:
as §3

For data set [12], the system named is MCF7. As to the kind of experiment: Cytotoxicity against human MCF7 cells expressing low level of folate receptor assessed as cell viability at 80 uM after 24 hrs by MTT assay in absence of halogen light. The format is cell-based. To be noted: mcf7, 24 h.
The nature of data set [13]: Cellular uptake in mitochondria of human KB cells overexpressing folate receptor at 1 uM after 24 hrs by mito-tracker green FM-based confocal microscopic analysis. Format: ADME. The procedure, abridged: as §2
Data set [14] relates to MCF7. As to the kind of experiment: Cellular uptake in human MCF7 cells expressing low level of folate receptor at 5 uM after 24 hrs by bright field microscopy-based fluorescence assay. To be noted: mcf7, 24 h. The format is ADME, cell-based. Put shortly:
as §3

What is called IC50 is the concentration that gives 50% inhibition. As to `C#CCOCCOCCOCCOc1ccc(C2=C3C(C)=C(I)C(/C=C/c4ccc(OCCOCCOCCOC)cc4)=[N+]3[B-](F)(F)n3c(/C=C/c4ccc(OCCOCCOCCOC)cc4)c(I)c(C)c32)cc1`, the “Ratio IC50” value with MCF7 [1] came to 3. The IC50 turned out to be 60 nM with MCF7 [2] and 20 nM in the data set on KB [3].

`COCCOCCOCCOc1ccc(/C=C/C2=[N+]3C(=C(c4ccc(OCc5cn(CCOCCOCCNC(=O)CC[C@H](NC(=O)c6ccc(NCc7cnc8nc(N)[nH]c(=O)c8n7)cc6)C(=O)O)nn5)cc4)c4c(C)c(I)c(/C=C/c5ccc(OCCOCCOCCOC)cc5)n4[B-]3(F)F)C(C)=C2I)cc1`: the Activity result in data set [4] is listed as “Active”; in the data set with KB [5] it was “Non-toxic”; in the data set with KB [9] it was 94%; in the data set on MCF7 [12], “Non-toxic”. Besides, the “Ratio IC50” value in the data set with MCF7 [1] is 43. Further, the half-maximal inhibitory concentration (IC50) was 2560 nM in the data set on MCF7 [2] and 60 nM with KB [3]. Further, the Drug uptake result in data set [6] was “Active”; in the data set with KB [7], “Active”; with KB [8], “Active”; in [10], “Active”; in [13] it was “Not Active”; in the data set on MCF7 [14] it was “Not Active”. Besides, in data set [11], the Ratio turned out to be 5.

On to `COCCOCCOCCOc1ccc(/C=C/C2=[N+]3C(=C(c4ccc(OCCOCCOCCOCc5cn(CCOCCOCCNC(=O)CC[C@H](NC(=O)c6ccc(NCc7cnc8nc(N)[nH]c(=O)c8n7)cc6)C(=O)O)nn5)cc4)c4c(C)c(I)c(/C=C/c5ccc(OCCOCCOCCOC)cc5)n4[B-]3(F)F)C(C)=C2I)cc1`, for which the Activity entry is on record as “Active” in data set [4], “Non-toxic” in the data set on KB [5] and “Non-toxic” in the data set with MCF7 [12]. Also, the “Ratio IC50” value with MCF7 [1] was determined as 6. In addition, the IC50 in the data set on MCF7 [2] came to 1000 nM; in the data set on KB [3], 180 nM. Moreover, the Drug uptake result (in data set [6]; in the data set with KB [7]; in [10]) was “Active” throughout.

In the case of `Nc1nc(=O)c2nc(CNc3ccc(C(=O)N[C@@H](CCC(=O)O)C(=O)O)cc3)cnc2[nH]1` [FOLIC ACID], the IC50 in the data set with KB [3] was found to be 500 nM.
